How the values were obtained:
Mus musculus [1] = test: Inhibition of spontaneous motor activity in mice, by administering perorally; format: functional; details: po
Outline: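 Mice in groups of five were dosed orally with gum arabic suspensions at 10 mL/kg after an overnight fast, with a vehicle control group. Locomotion was counted for 10 min in a photocell activity cage, in at least two groups per dose. ED50, by probit analysis, is the dose giving 50% inhibition against controls.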

Mus musculus [2] = test: Inhibition of amphetamine-induced hypermobility in mice following p.o. administration.; format: functional; details: po
Outline: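 Compounds were given orally to male mice (gum arabic suspension, 10 mL/kg, fasted) in groups of five. Amphetamine 4 mg/kg ip followed 30 min later. After another 10 min, motility was recorded for 15 min with a photocell actophotometer. ED50, by probit analysis, is the dose giving 50% reduction against controls.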

[3] = Lethal dose in mice (LD50) following i.p. dosing; format: toxicity, organism-based; details: mouse, in vivo, ip
Outline: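 Acute toxicity tested in mice by the intraperitoneal route. LD50 is the dose killing 50% of treated mice, computed by Finney probit analysis; values are approximate.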

Rattus norvegicus [4] = test: Activity to evoke catalepsy in rats, by administering perorally at a dose of 150 mg/kg; format: functional; details: route oral
Outline: (§1)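 Rats fasted overnight and given oral doses in arabic gum suspension (10 mL/kg), 1 h before screening or 1 and 5 h before profile testing. Forelegs placed on a horizontal bar 7 cm high, three times at 5-min intervals. Immobility of at least 15 s counts as catalepsy. ED50 is the dose giving catalepsy in 50% of rats, by probit analysis. Parenthetical entries give the maximal dose and percent activity.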

Rattus norvegicus [5] = test: Antagonistic activity against apomorphine-induced stereotypy in rats, by administering perorally at a dose of 400 mg/kg; format: functional; details: route oral
Outline: (§2)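 Male rats fasted overnight and given oral doses in arabic gum suspension (10 mL/kg) 1 h, or 1 and 5 h, before challenge. Apomorphine 3 mg/kg iv, with stereotypy observed 20 min later. ED50 is the dose inhibiting stereotypy in 50% of rats, per Janssen's method. Parenthetical entries give the maximal dose and percent activity.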

Rattus norvegicus [6] = test: Activity to evoke catalepsy in rats, by administering perorally at a dose of 70 mg/kg; format: functional; details: route oral; outline: as §1
Mus musculus [7] = test: Antagonistic activity against amphetamine-induced Hypermobility in mice, by administering perorally at a dose of 70 mg/kg; format: functional; details: route oral
Outline: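 Male mice in groups of five, fasted overnight, given oral drug in arabic gum suspension (10 mL/kg) 1 or 5 h ahead. Amphetamine 4 mg/kg ip given 30 min after drug. Ten minutes later locomotion is recorded for 15 min in a photocell actophotometer. ED50 is 50% reduction versus control hypermotility, by probit analysis. Parenthetical entries give the maximal dose and percent activity.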

Rattus norvegicus [8] = test: Antagonistic activity against apomorphine-induced stereotypy in rats, by administering perorally at a dose of 70 mg/kg; format: functional; details: route oral; outline: as §2
Mus musculus [9] = test: Inhibition of spontaneous motor activity in mice, by administering perorally at a dose of 70 mg/kg; format: functional; details: route oral
Outline: (§3)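 Mice fasted overnight, then dosed orally with compound (weighed as base) suspended in arabic gum, 10 mL/kg, with vehicle controls; 1 h pretreatment for screening tests, 1 or 5 h for others. Groups of five; locomotor activity counted 10 min in photocell activity cage, at least two groups per dose. ED50 = dose giving 50% inhibition versus controls, by probit analysis.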

Mus musculus [10] = test: Inhibition of spontaneous motor activity in mice, by administering perorally at a dose of 90 mg/kg; format: functional; details: route oral; outline: as §3
Rattus norvegicus [11] = test: Activity to evoke catalepsy in rats, by administering perorally at a dose of 90 mg/kg; format: functional; details: route oral; outline: as §1
Rattus norvegicus [12] = test: Antagonistic activity against apomorphine-induced stereotypy in rats, by administering perorally at a dose of 90 mg/kg; format: functional; details: route oral; outline: as §2
Rattus norvegicus [13] = test: Activity to evoke catalepsy in rats, by administering perorally at a dose of 60 mg/kg; format: functional; details: route oral; outline: as §1
Rattus norvegicus [14] = test: Antagonistic activity against apomorphine-induced stereotypy in rats, by administering perorally at a dose of 60 mg/kg; format: functional; details: route oral; outline: as §2

Row | Structure (SMILES) | ED50 (Mus musculus [1]) [mg/kg] | ED50 (Mus musculus [2]) [mg/kg] | LD50 [3] [mg/kg] | inhibition in vivo at 150 mg/kg (Rattus norvegicus [4]) [%] | inhibition in vivo at 400 mg/kg (Rattus norvegicus [5]) [%] | inhibition in vivo at 70 mg/kg (Rattus norvegicus [6]) [%] | inhibition in vivo at 70 mg/kg (Mus musculus [7]) [%] | inhibition in vivo at 70 mg/kg (Rattus norvegicus [8]) [%] | inhibition in vivo at 70 mg/kg (Mus musculus [9]) [%] | inhibition in vivo at 90 mg/kg (Mus musculus [10]) [%] | inhibition in vivo at 90 mg/kg (Rattus norvegicus [11]) [%] | inhibition in vivo at 90 mg/kg (Rattus norvegicus [12]) [%] | inhibition in vivo at 60 mg/kg (Rattus norvegicus [13]) [%] | inhibition in vivo at 60 mg/kg (Rattus norvegicus [14]) [%]
1 | Oc1nc(-c2ccc(Cl)cc2)c(CCN2CCN(c3ccccc3)CC2)o1 | 3 | 4.7 | > 1000 | 0 | 0 | – | – | – | – | – | – | – | – | –
2 | CSc1ccc(-c2nc(O)oc2CCN2CCN(c3ccccc3)CC2)cc1 | – | – | 250 | – | – | 0 | 0 | 0 | 47 | – | – | – | – | –
3 | Oc1nc(-c2ccc(F)cc2)c(CCN2CCN(c3cc(Cl)ccc3Cl)CC2)o1 | – | 10 | 750 | – | – | – | – | – | – | 45 | 0 | 0 | – | –
4 | Cc1ccccc1N1CCN(CCc2oc(O)nc2-c2ccc(F)cc2)CC1 | 6.3 | 8.6 | 250 | – | – | – | – | – | – | – | – | – | 0 | 0

— ChEMBL document CHEMBL1124344, “5-Piperazinylalkyl-2(3H)-oxazolones with neuroleptic activity” (J Med Chem, 1989)
